Results filed as inconclusive are left out.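 How the source made its calls, unless noted: active means viability increase at or above a cutoff of the median across tested compounds plus 3 SD (cut at about 8.5% in these data, passing the limit was not always enough); inconclusive means some gains above the cutoff, reason not given; inactive means the rest.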
Tests used:
[1] = S. cerevisiae growth inhibition in permissive medium (OD615), pilot counter-assay for S. cerevisiae lifespan shortening project, permissive growth control (AID 705;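 active means growth inhibition above 25% in both replicates, a cutoff set 3 SD above the mean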); details: OD615, 24 h, at 10 µM, hits give high values
Summary of the method: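 Timing: 24 h exposure, 30 °C / Material: Saccharomyces cerevisiae strain carrying genetically modified DeaD replicative-lifespan system / Signal: OD at 615 nm / Compound: 10 µM single dose, 0.25% DMSO / Medium: SC raffinose/galactose permissive medium / Evaluation: reduction in yeast growth (OD615)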

[2] = S. cerevisiae growth inhibition in restrictive medium, OD615, pilot screen, restrictive growth control, yeast lifespan reduction project (AID 706;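 active means growth inhibition above a set limit, 3 SD over mean compound inhibition, in both replicates, cut at about 43% in these data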;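 further: modified DeaD lifespan yeast strain shifted to restrictive glucose medium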); details: OD615, 48 h, at 10 µM, hits give high values
Summary of the method: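 System: Engineered S. cerevisiae DeaD strain | Detection: OD615 | Buffer or medium: CSMM-D glucose medium | Doses: 10 µM compound, 0.25% DMSO | Timing: 4 h pre-growth plus 48 h compound exposure, 30 °C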

[3] = doxorubicin toxicity protection in MRP-1 cells – H69AR cells, CellTiter-Glo, duplicate, MRP-1 activator project, pilot screen (AID 807); details: H69AR viability with doxorubicin, CellTiter-Glo luminescence; at 10 µM; hits give high values;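 further: compound pretreatment 18-22 h then 72 h combined with doxorubicin; 0% = doxorubicin alone and 100% = vehicle without doxorubicin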
[4] = viability of HCT116 without oncogenic beta-catenin – human colon tumor cells, pilot screen (AID 823;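 active means cell viability at or below a set limit in both duplicate runs, the limit being the all-compound median minus 4 SD, cut at about 23% in these data, passing the limit was not always enough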;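 further: 0% = wells killed by 20 µM Hyamine and 100% = untreated DMSO cell wells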); details: HCT116 beta-catenin knockout viability, CellTiter-Glo, 60 h; at 10 µM; hits give low values
[5] = viability of PTEN-null HCT116 cells – cell-based, HCT116 clonal line, CellTiter-Glo, pilot screen (AID 824;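 active means viability at or below 27.92% in each of two runs, the all-compound median minus 4 SD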;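 further: 0% = 20 µM Hyamine control and 100% = vehicle cell control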); details: HCT116 PTEN-deleted viability, 60 h, at 10 µM, hits give low values
[6] = RAM pathway blockade in budding yeast – dse1pr::URA3 reporter, 5-FOA selection, pilot screen (AID 869;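 active means inhibition over a set limit, the all-compound mean plus 3 SD, in both replicate runs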;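 further: 0% = DMSO wells with no growth and 100% = 10 µM 1-NA-PP1 with full growth; RAM network block rescues cells from 5-FOA so hits raise OD615 growth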); details: S. cerevisiae dse1pr::URA3 5-FOA growth, OD615, 2 d; at 10 µM; hits give high values; strain carries analog-sensitive mutant Cbk1 kinase
[7] = RAM signaling pathway blockade in yeast – S. cerevisiae, Pdr1DBD-CYC8 efflux-inhibited sensitized strain, primary screen (AID 1298;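 active means RAM network inhibition above 8.4% in each of two replicates, 3 SD over the compound average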;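 further: 0% = DMSO untreated cells without growth and 100% = 10 µM 1-NA-PP1 full growth; higher means more yeast growth rescued from 5-FOA killing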); details: S. cerevisiae cbk1-as DSE1-URA3 strain, 5-FOA growth OD615, 2 d; at 50 µM; hits give high values

CN(C)CCNC(=O)c1ccc(CS(=O)(=O)c2ccc(Br)cc2)o1
inactive: growth inhibition [1] 3.18% | growth inhibition [2] 4.8% | viability increase [3] -0.05% | viability [4] 103% | viability [5] 103% | inhibition [6] 0.565% | RAM network inhibition [7] 2.81%

O=C(NCCCn1ccnc1)c1cc(C2CC2)on1
inactive: growth inhibition [1] -14.9% | growth inhibition [2] -11.1% | viability increase [3] 0.19% | viability [4] 105% | viability [5] 103% | inhibition [6] 1.95% | RAM network inhibition [7] 6.12%

CC(C)N(Cc1nc(-c2ccccc2)no1)S(=O)(=O)c1ccccc1
inactive: growth inhibition [1] -10.8% | growth inhibition [2] -9.29% | viability increase [3] 1.67% | viability [4] 89.3% | viability [5] 79.5% | inhibition [6] 0.555% | RAM network inhibition [7] 4.95%

Cc1ccccc1NCN1C(=O)C2C3C=CC(C3)C2C1=O (stereo unspecified)
inactive: growth inhibition [1] -11.2% | growth inhibition [2] -18.2% | viability increase [3] -2.43% | viability [4] 86% | viability [5] 96.2% | inhibition [6] 3.66% | RAM network inhibition [7] 0.48%

COc1ccc(C)c2sc(=NC(=O)c3ccc(C#N)cc3)n(C)c12
inactive: growth inhibition [1] -5.79% | growth inhibition [2] -17.2% | viability increase [3] -3.95% | viability [4] 85.3% | viability [5] 81.6% | inhibition [6] 0.96% | RAM network inhibition [7] 1.83%

Cc1cc(C)c(NC(=O)CSc2nnc(-c3ccncc3)n2Cc2ccco2)c(Cl)c1
inactive: growth inhibition [1] 6.26% | growth inhibition [2] 12.8% | viability increase [3] -0.79% | viability [4] 98% | viability [5] 93.1% | inhibition [6] 1.79% | RAM network inhibition [7] 6.08%

COc1ccccc1-c1nnc(NC(=O)c2ccccc2F)o1
inactive: growth inhibition [1] -16.6% | growth inhibition [2] -17.1% | viability increase [3] -5.55% | viability [4] 88.3% | viability [5] 89.7% | inhibition [6] 1.22% | RAM network inhibition [7] 0.16%

CCCCN=C(C)c1c(O)c2ccccc2oc1=O
inactive: growth inhibition [1] -2.92% | growth inhibition [2] 5.07% | viability increase [3] -1.49% | viability [4] 102% | viability [5] 95.9% | inhibition [6] 0.01% | RAM network inhibition [7] -2%

CCC(C)Sc1nnc(Cc2cc(=O)[nH]c(=O)[nH]2)n1-c1ccc(F)cc1 (stereo unspecified)
inactive: growth inhibition [1] -0.665% | growth inhibition [2] 15.2% | viability increase [3] -1.78% | viability [4] 97.1% | viability [5] 100% | inhibition [6] 0.605% | RAM network inhibition [7] -1.47%

C=CCSC1=N/C(=C\c2ccsc2)C(=O)S1
inactive: growth inhibition [1] 7.03% | growth inhibition [2] 27.8% | viability increase [3] -2.48% | viability [4] 98.1% | viability [5] 93% | inhibition [6] 0.475% | RAM network inhibition [7] 0.97%

Cc1ccc(C(=O)NCc2ccc3c(c2)OCO3)cc1N1CCCC1=O
inactive: growth inhibition [1] 5.69% | growth inhibition [2] 4.36% | viability increase [3] -1.36% | viability [4] 91.7% | viability [5] 98.2% | inhibition [6] 0.635% | RAM network inhibition [7] 4.17%

CCOc1ccc(-n2c(Cc3cc(=O)[nH]c(=O)[nH]3)nnc2SCC(=O)OC)cc1
inactive: growth inhibition [1] -2.32% | growth inhibition [2] 3.42% | viability increase [3] 1.38% | viability [4] 104% | viability [5] 97.3% | inhibition [6] 2.62% | RAM network inhibition [7] 0.78%

CCC(=O)Nc1ccc(C(=O)c2ccccc2)cc1
inactive: growth inhibition [1] -6.81% | growth inhibition [2] -2.21% | viability increase [3] 2.97% | viability [4] 98.5% | viability [5] 97% | inhibition [6] 1.16% | RAM network inhibition [7] 2.9%

CC(=O)c1ccc(OCC(O)CN2C(C)(C)CC(O)CC2(C)C)cc1 (stereo unspecified)
inactive: growth inhibition [1] -16.9% | growth inhibition [2] -12.3% | viability increase [3] 1.37% | viability [4] 105% | viability [5] 96.8% | inhibition [6] 1.66% | RAM network inhibition [7] 7.12%

CC(=O)c1c(N(C)C)ccnc1C(F)(F)F
inactive: growth inhibition [1] -3.09% | growth inhibition [2] 8.03% | viability increase [3] -2.95% | viability [4] 107% | viability [5] 95.4% | inhibition [6] 1.92% | RAM network inhibition [7] 0.62%

COC(=O)c1ccccc1NC(NC(=O)c1ccco1)C(=O)c1ccc(C)cc1 (stereo unspecified)
inactive: growth inhibition [1] -0.235% | growth inhibition [2] -5.5% | viability increase [3] -4.41% | viability [4] 79% | viability [5] 70.3% | inhibition [6] 4.25% | RAM network inhibition [7] 7.66%

CC1(C)C(=O)OC(C(=O)c2ccccc2)C(C)(C)C1=O (stereo unspecified)
inactive: growth inhibition [1] -7.95% | growth inhibition [2] -6.81% | viability increase [3] 0.07% | viability [4] 105% | viability [5] 94.8% | inhibition [6] 0.83% | RAM network inhibition [7] 2.22%

O=C1CC(c2nc3ccccc3[nH]2)CN1c1cccc(C(F)(F)F)c1 (stereo unspecified)
inactive: growth inhibition [1] -1.92% | growth inhibition [2] 4.75% | viability increase [3] 6.49% | viability [4] 86% | viability [5] 76.5% | inhibition [6] 1.1% | RAM network inhibition [7] -2.12%

— PubChem BioAssay
